Hits are enriched below; roughly 3.5% of the tested compounds scored in any of these assays.
RGS4 pot – RGS4 potentiation or activation; 310,000 tested, 0.92% active; B-score at 10 µM; HEK293 M3R/inducible RGS4, carbachol calcium flux Fluo4; hits give low values;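 active = B-score of the integrated calcium signal more than 4 SD below the library mean, with starting fluorescence not abnormally high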;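 also: negative B-score means reduced calcium response which marks RGS4 activation or potentiation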
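Material: Inducible-RGS4 HEK293 cells carrying M3 receptor; also added: carbachol at ECmax as muscarinic agonist stimulus; incubation: compound preincubation 20 min at room temperature before agonist; signal: Fluo4-AM (2 µM) calcium-flux fluorescence, kinetic read; measure: integrated calcium ratio converted to B score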
MrgX1 PAM – human MrgX1 positive allosteric modulation, primary screen. Q96LB2. MrgX1-HEK293, Fluo-4 calcium flux, FDSS; hits give high values. B-score at 10 µM. 310,000 tested, 0.63% active;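 active = plate-corrected calcium response at least 3 library SD above typical, normal starting fluorescence, not activating the receptor alone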;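 also: compound read alongside a low EC10 to EC30 dose of BAM8-22 agonist; peak minus trough fluorescence over baseline measured at the second addition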
MrgX1 ag – activates human MrgX1 receptor signaling. Q96LB2. MrgX1-HEK293 cells, Fluo-4 calcium fluorescence, agonist mode; hits give high values. B-score at 10 µM. 310,000 tested, 0.44% active. AID 588627;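 active = calcium response B-score plate-corrected fluorescence ratio at least 3 library SD, with starting fluorescence B-score inside 5 SD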
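System: HEK293 cells stably expressing human MrgX1 receptor; Dosing: test compound in the initial addition of three; Schedule: overnight plating, then 30 min 37 °C plus 30 min room-temperature dye loading; Detection: kinetic calcium dye fluorescence, Fluo-4 NW; Controls: per-plate positive and negative controls for Z′ factor.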
MrgX1 antagonist – human MrgX1 receptor antagonism, primary screen. B-score at 10 µM. MRGX1-HEK293 calcium flux, Fluo-4, BAM8-22 antagonism; hits give low values. Q96LB2. AID 588676. 310,000 tested, 1.3% active;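 active = calcium-response B-score plate-corrected more than 3 library SD below zero, starting fluorescence within 5 deviations, no agonist response on first addition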;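 also: peak minus trough fluorescence over baseline after final BAM8-22 challenge near maximal dose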
RGS4 block – human RGS4 inhibition. P49798. HEK293 M3R/RGS4 inducible, Fluo-4 calcium flux; hits give high values; triggered by carbachol at its EC20. B-score at 10 µM. 310,000 tested, 0.45% active. AID 463165;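 active = B-score, a plate-corrected calcium signal, over three deviations above library mean, with baseline fluorescence within five deviations of library mean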;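 also: RGS4 expression induced by doxycycline in cells with stable M3 receptor; B-score is computed from the integrated fluorescence ratio over baseline after carbachol; higher B-score means a larger calcium signal and so more RGS4 inhibition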
Target sequence (P49798 whole entry, looked up): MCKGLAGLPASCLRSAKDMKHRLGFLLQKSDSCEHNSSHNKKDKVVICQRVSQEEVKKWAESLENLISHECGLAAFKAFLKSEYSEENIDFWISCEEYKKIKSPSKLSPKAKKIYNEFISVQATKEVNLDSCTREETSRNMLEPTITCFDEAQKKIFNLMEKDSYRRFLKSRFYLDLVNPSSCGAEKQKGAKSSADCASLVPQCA
The depositor's hits bear a star; i = inactive; · = not tested or not shown.

SMILES | RGS4 pot | MrgX1 PAM | MrgX1 ag | MrgX1 antagonist | RGS4 block
Cc1ccccc1Nc1c([N+](=O)[O-])cncc1[N+](=O)[O-] | i | i | i | i | i
CCOc1ccc(OCCCCOc2ccccc2C(C)=O)cc1 | i | i | i | i | i
Cc1nc(SCC(=O)Nc2ccc3c(c2)OCO3)c(C#N)c2c1CCCC2 | i | i | i | i | i
Cc1c(S(=O)(=O)N2CCN(c3ccc(F)cc3)CC2)c(=O)n(C)c(=O)n1C | i | i | i | i | i
O=C(/C(=C(\[O-])c1ccccc1)[n+]1ccc2ccccc2c1)c1ccc([N+](=O)[O-])cc1 | i | i | i | -5.65* | i
CC(C)C(c1nnnn1Cc1ccc(F)cc1)N1CCN(Cc2ccc3c(c2)OCO3)CC1 (configuration not stated) | -7.23* | i | i | i | i
CN1C(=O)C(N=Nc2ccccc2C(=O)O)N(C)C1=S (configuration not stated) | i | i | 48.5* | i | i
CCOC(=O)C1=C(C)Nc2nc(SCC)nn2C1c1ccc(OC)cc1 (configuration not stated) | i | i | i | i | i
CC1(c2ccccc2)NC(=O)N(CC(=O)Nc2ccc3c(c2)OCO3)C1=O (configuration not stated) | i | i | i | i | i
O=C1/C(=C\c2c(NCCOCCO)nc3ccccn3c2=O)SC(=S)N1Cc1ccco1 | i | i | i | -14.9* | i
O=C1N/C(=N\S(=O)(=O)Cc2ccccc2)S/C1=C/c1cc([N+](=O)[O-])ccc1O | i | i | i | i | i
CC1(C)CCCN(C(=O)N2c3ccccc3Sc3ccccc32)C1 | -9.23* | i | i | i | i
CC(C)Cc1ccc(C(C)C(N)=Nc2ccc(O)cc2)cc1 (configuration not stated) | i | 9.96* | i | i | i
CCCc1ccc(OCC(=O)O)cc1 | i | i | i | i | i
Cc1cccc(C(=O)O/N=C2/CC3CCC2(C)C3(C)C)c1 (configuration not stated) | i | 8.19* | i | i | i
O=C(NCCCn1ccnc1)C1CCCN(S(=O)(=O)c2ccc(F)cc2)C1 (configuration not stated) | i | i | i | i | i
CCC(=O)CCC(=O)c1ccc2ccccc2c1 | i | i | i | i | i
Cc1[nH]c(C)c(S(=O)(=O)N2CCCCC2)c1C(=O)N1CCCCC1 | i | i | i | i | i
CCc1nc2ccccc2c(=O)n1NC(=O)c1c(O)c2ccccc2n(CC)c1=O | i | 12.1* | i | i | i
COc1ccc(-c2csc3nc(C)nc(N4CCN(C(C)=O)CC4)c23)cc1OC | i | i | i | i | i
Nc1ncnc2c1ncn2[C@@H]1O[C@H](COP(=O)(O)OP(=O)(O)OP(=O)(O)O)[C@@H](O)[C@H]1O | · | i | 44.6* | i | ·
Cc1cccc(NC(=O)c2sc3nc(-c4ccccc4)cn3c2C)n1 | i | i | i | i | i
NC(=O)c1ccc(SCC(=O)OCC(=O)NCc2ccco2)c([N+](=O)[O-])c1 | i | i | i | i | i
O=[N+]([O-])c1cncc([N+](=O)[O-])c1Nc1cccc(O)c1 | i | i | 38.1* | i | i
CCOP(=O)(c1ccccc1)c1nc(-c2ccc(F)cc2)oc1N1CCCCC1 (configuration not stated) | i | i | 37.8* | i | i
SMILES | RGS4 pot | MrgX1 PAM | MrgX1 ag | MrgX1 antagonist | RGS4 block
CC1CCN(C(=O)CCNS(=O)(=O)c2ccc3c(c2)c(=O)n(C)c(=O)n3C)CC1 | i | i | i | i | i
O=c1oc2ccccc2cc1-c1cn2ccccc2n1 | i | i | 26.6* | i | i
CCc1ccc2nc(N(CCCN(C)C)C(=O)c3ccc(C(=O)c4ccccc4)cc3)sc2c1 | -8.07* | i | i | i | i
Cc1cc(NC(=O)CC2CCCC2)ccc1Br | i | i | i | i | i
CCS(=O)(=O)N1CCC(C(=O)Oc2ccc(C)c(C)c2)CC1 | i | i | i | i | i
COC(=O)c1ccccc1NC(=O)COc1ccccc1[N+](=O)[O-] | i | i | i | -4.63* | i
